# Source: the array DNA melting data of Ke et al. (doi:10.1101/2024.01.08.574731)
# Tests used:
# [1] = melting temperature; fluorescence melt of hairpins on a sequencing array, two-state fit, raised by 9.35 °C to match UV melts; conditions: sodium 0.088 M
# Summary of the method: (§1)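 Cy3 signals were normalised both to pre-quench Cy3 and to control constructs. They came from library hairpins carrying annealed Cy3 and quencher oligos on a sequenced MiSeq flow cell, imaged in 50 mM Na-HEPES pH 8.0, 25 mM NaCl, in 2.5 °C steps up to 60 °C. Bootstrapped two-state fits gave melting temperature and folding enthalpy, and four replicates were combined by inverse variance. Fitted temperatures were then raised by 9.35 °C to match UV melts.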
# [2] = folding enthalpy; higher = less favourable; fluorescence melt of hairpins on a sequencing array, two-state fit; conditions: sodium 0.088 M
# Summary of the method: as §1
Sequence,Tm [1] [°C],folding enthalpy [2] [kcal/mol]
GAAACTGGAAACAGTTTC (((((((....))))))),56.9,-51.5
GAAAGCACGAAAGTGTTC (((..(((....)))))),24,-9.28
GAAAGCGAAAGCTACTTC ((((((....)))..))),35.9,-14.6
GAAAGCGAAAGCTCATTC ((((((....)))..))),23.9,-8.68
GAAAGCGAAAGCTGTTC ((((((....))).))),34.1,-10.8
GAAAGCGAAAGCTTTC ((((((....)))))),64.7,-34.9
GAAAGCGGAAACACTTTC (((((.(....).))))),36.2,-29.8
GAAAGGCGAAAGCCCTTC (((.(((....))).))),38.8,-13
GAAAGGGGAAACCCCTTC (((.(((....))).))),39.9,-14.8
GAAAGGGGAAACCCTTCC (.(((((....))))).),32.1,-19.7
GAAAGTGGAAACACTCTC ((.((((....)))).)),26.6,-19.4
GAAATAGGAAACTATTTC (((((((....))))))),46.4,-44.1
GAAATCGAAAGATTTC ((((((....)))))),55.9,-32.5
GAAATCGGAAACGATTCC (.(((((....))))).),37.1,-16.6
GAAATGCGAAAGCAATTC (((.(((....))).))),45.3,-20
GAAATTGAAAAATTTC ((((((....)))))),40.3,-23.6
GAAATTGGAAACAATTCC (.(((((....))))).),30.5,-22.9
GAACAAGGAAACTTGTTC (((((((....))))))),53,-44.9
GAACACGAAAGTGATTTC ((((((....)))..))),26.9,-12.3
GAACACGAAAGTGCTTTC ((((((....)))..))),27.8,-13
GAACACGAAAGTGGTTC ((((((....))).))),47.1,-18.6
GAACAGCCGAAAGGCTTC (((..(((....)))))),24.5,-5.48
GAACAGGGAAACCTGTCC (.(((((....))))).),35.1,-16.1

Sequence,Tm [1] [°C],folding enthalpy [2] [kcal/mol]
GAACAGGGAAACTTGTTC (((((.(....).))))),37.1,-27.2
GAACCACGAAAGTGTTTC (((.(((....))).))),37.2,-27.6
GAACCAGGAAACTGATTC (((.(((....))).))),32.3,-20.5
GAACCAGGAAACTGGTCC (.(((((....))))).),39.5,-12.6
GAACCCCGAAAGGGTTTC (((.(((....))).))),47.8,-16.2
GAACCCGAAAGGGAATTC ((((((....)))..))),31.4,-12.1
GAACCCGAAAGGGCCTTC ((((((....)))..))),34.6,-14.2
GAACCCGAAAGGGGGTTC ((((((....)))..))),56,-25.3
GAACCCGAAAGGGGTTC ((((((....))).))),61.1,-26
GAACCCGAAAGGGTATTC ((((((....)))..))),33.2,-9.47
GAACCCGGAAACGGGTCC (.(((((....))))).),45.4,-11.2
GAACCGGGAAACCGATTC (((.(((....))).))),39.2,-26.4
GAACCGGGAAACCGGCTC ((.((((....)))).)),46,-15.7
GAACCGGGAAACCGGTCC (.(((((....))))).),41.2,-11.6
GAACCTGGAAACGGGTTC (((((.(....).))))),50.7,-39.3
GAACGAGAAATCGTTC ((((((....)))))),54.5,-31.3
GAACGAGCGAAAGCTTTC (((..(((....)))))),23.9,-8.11
GAACGAGGAAACCCGTTC (((((.(....).))))),45.9,-33.5
GAACGAGGAAACTTGTTC ((((.((....)).)))),43.2,-28.7
GAACGCACGAAAGTGTTC (((..(((....)))))),34.1,-12.8
GAACGCGAAAGCGAGTTC ((((((....)))..))),43.1,-14.8
GAACGCGAAAGCGATTC ((((((....))).))),45.7,-14.1
GAACGCGAAAGCGATTTC ((((((....)))..))),32.3,-9.14
